According to ChEMBL document CHEMBL1153166, “Synthesis and anticancer activities of ageladine A and structural analogs” (Bioorg Med Chem Lett, 2010):
Active and inactive are the calls of the source. No cut-off for these calls is given here.

Legend:
U-266 [1] = test: Cytotoxicity against human U266 cells assessed as reduction of cell viability at 1 uM after 48 hrs by MTS assay; format: functional, cell-based
In short: (§1)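 Multiple myeloma cells were exposed to compound at a single concentration for 48 h, alongside a DMSO vehicle control. Viability was then read by MTS assay. Each value is the mean of three determinations, deviating <10% from the mean.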

U-266 [2] = test: Cytotoxicity against human U266 cells assessed as reduction of cell viability at 10 uM after 48 hrs by MTS assay; format: functional, cell-based; in short: as §1
[3] = target: T1, 72 kDa type IV collagenase (Homo sapiens, UniProt P08253); test: Inhibition of MMP2 at 5 uM
Target sequence in this assay (P08253 110-660 limits assumed): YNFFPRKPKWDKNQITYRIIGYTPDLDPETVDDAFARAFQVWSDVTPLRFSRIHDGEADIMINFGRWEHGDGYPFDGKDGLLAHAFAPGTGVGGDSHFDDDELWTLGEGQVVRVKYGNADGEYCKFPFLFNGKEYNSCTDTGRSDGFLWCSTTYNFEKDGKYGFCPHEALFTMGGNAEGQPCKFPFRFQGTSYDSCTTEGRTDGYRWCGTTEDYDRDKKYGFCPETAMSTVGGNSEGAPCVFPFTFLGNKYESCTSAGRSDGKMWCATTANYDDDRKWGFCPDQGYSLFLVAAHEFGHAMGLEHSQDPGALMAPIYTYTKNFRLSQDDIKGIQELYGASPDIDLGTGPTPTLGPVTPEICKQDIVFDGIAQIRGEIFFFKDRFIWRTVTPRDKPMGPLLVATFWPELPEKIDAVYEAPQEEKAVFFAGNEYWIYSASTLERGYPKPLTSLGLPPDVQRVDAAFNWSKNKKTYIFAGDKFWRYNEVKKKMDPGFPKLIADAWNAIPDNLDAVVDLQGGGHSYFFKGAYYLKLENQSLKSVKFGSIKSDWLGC

[4] = target: T1, 72 kDa type IV collagenase; test: Inhibition of MMP2 at 50 uM
Target sequence in this assay (P08253 110-660 limits assumed): as above

DU-145 = test: Cytotoxicity against human DU145 cells assessed as reduction of cell viability after 48 hrs by MTS assay; format: functional, cell-based; details: for IC50: DU-145, 48 h
In short: (§2)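 IC50 from cell viability read by MTS assay run to the manufacturer's protocol, after 48 h exposure to compound. Each value is the mean of three determinations, deviating <10% from the mean.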

A2058 = test: Cytotoxicity against human A2058 cells assessed as reduction of cell viability after 48 hrs by MTS assay; format: functional, cell-based; details: A2058, 48 h; in short: as §2
MDA-MB-435 = test: Cytotoxicity against human MDA-MB-435 cells assessed as reduction of cell viability after 48 hrs by MTS assay; format: functional, cell-based; details: MDA-MB-435, 48 h; in short: as §2
RPMI-8226 [5] = test: Cytotoxicity against human RPMI8226 cells assessed as reduction of cell viability at 1 uM after 48 hrs by MTS assay; format: functional, cell-based; in short: as §1
RPMI-8226 [6] = test: Cytotoxicity against human RPMI8226 cells assessed as reduction of cell viability at 10 uM after 48 hrs by MTS assay; format: functional, cell-based; in short: as §1
KMS-11 [7] = test: Cytotoxicity against human KMS11 cells assessed as reduction of cell viability at 1 uM after 48 hrs by MTS assay; format: functional, cell-based; in short: as §1
KMS-11 [8] = test: Cytotoxicity against human KMS11 cells assessed as reduction of cell viability at 10 uM after 48 hrs by MTS assay; format: functional, cell-based; in short: as §1
[9] = target: T1, 72 kDa type IV collagenase; test: Inhibition of MMP2
Target sequence in this assay (P08253 whole entry): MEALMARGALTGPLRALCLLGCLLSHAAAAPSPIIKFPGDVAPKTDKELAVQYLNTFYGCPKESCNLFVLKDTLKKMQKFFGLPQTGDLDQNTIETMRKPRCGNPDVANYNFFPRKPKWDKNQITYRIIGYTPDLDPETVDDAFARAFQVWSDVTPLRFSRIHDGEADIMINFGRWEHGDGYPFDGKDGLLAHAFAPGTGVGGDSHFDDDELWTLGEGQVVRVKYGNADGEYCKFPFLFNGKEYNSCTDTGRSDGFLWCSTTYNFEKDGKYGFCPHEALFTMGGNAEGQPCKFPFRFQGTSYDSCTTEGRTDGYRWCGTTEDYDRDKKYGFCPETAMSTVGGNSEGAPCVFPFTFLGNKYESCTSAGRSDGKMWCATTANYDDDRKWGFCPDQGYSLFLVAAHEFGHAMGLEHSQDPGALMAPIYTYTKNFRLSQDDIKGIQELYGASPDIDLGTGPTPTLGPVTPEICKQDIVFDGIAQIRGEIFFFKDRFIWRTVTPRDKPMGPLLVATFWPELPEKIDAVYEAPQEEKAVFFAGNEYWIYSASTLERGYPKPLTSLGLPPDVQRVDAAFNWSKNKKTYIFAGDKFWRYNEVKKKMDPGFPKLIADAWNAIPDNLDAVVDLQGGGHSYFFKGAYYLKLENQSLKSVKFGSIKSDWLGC

SMILES | inhibition [3] | inhibition [4] | IC50 [9] | Activity (U-266 [1]) | Activity (U-266 [2]) | Activity (DU-145) | IC50 (DU-145) | IC50 (A2058) | IC50 (MDA-MB-435) | Activity (RPMI-8226 [5]) | Activity (RPMI-8226 [6]) | Activity (KMS-11 [7]) | Activity (KMS-11 [8])
NC1=NC2C=CC=NC(C3CCCCC3)=C2N1 (stereo not drawn) | 23% | 53% |  | Active | Active | Dose-dependent effect | 5 µM | 4.5 µM | 3.4 µM | Active | Active | Active | Active
Nc1nc2ccnc(-c3c[nH]c4ccccc34)c2[nH]1 | 25% | 26% |  |  |  |  |  |  |  |  |  |  | 
CC(C)C1=C2NC(N)=NC2C=CC=N1 (stereo not drawn) | 28% | 52% |  | Active | Active | Dose-dependent effect | 7.5 µM | 9.5 µM | 6.7 µM | Active | Active | Active | Active
NC1=NC2C=CC=NC(c3ccc(Cl)cc3)=C2N1 (stereo not drawn) | 27% | 54% |  | Active | Active | Dose-dependent effect | 6.2 µM | 5.1 µM | 3.6 µM | Active | Active | Active | Active
Nc1nc2ccnc(C3CCCCC3)c2[nH]1 | 9% | 40% |  |  |  |  |  |  |  |  |  |  | 
CC(C)CC1=C2NC(N)=NC2C=CC=N1 (stereo not drawn) | 27% | 60% |  | Active | Active | Dose-dependent effect | 4.3 µM | 4.1 µM | 2.9 µM | Active | Active | Active | Active

The next lines start with results.

inhibition [3] | inhibition [4] | IC50 [9] | SMILES | Activity (U-266 [1]) | Activity (U-266 [2]) | Activity (DU-145) | IC50 (DU-145) | IC50 (A2058) | IC50 (MDA-MB-435) | Activity (RPMI-8226 [5]) | Activity (RPMI-8226 [6]) | Activity (KMS-11 [7]) | Activity (KMS-11 [8])
25% | 17% |  | CC(C)c1nccc2nc(N)[nH]c12 |  |  |  |  |  |  |  |  |  | 
31% | 22% |  | CC(C)Cc1nccc2nc(N)[nH]c12 |  |  |  |  |  |  |  |  |  | 
 |  | 1.7 µM | Nc1nc2c(-c3cc(Br)c(Br)[nH]3)nccc2[nH]1 [AGELADINE A] |  |  |  |  |  |  |  |  |  | 
20% |  |  | Nc1nc2ccnc(-c3cccc4ccccc34)c2[nH]1 |  |  |  |  |  |  |  |  |  | 
